Experimental data: ChEMBL document CHEMBL1833923, “Effects of linker elongation in a series of N-(2-benzofuranylmethyl)-N'-(methoxyphenylalkyl)piperazine σ₁ receptor ligands” (Bioorg Med Chem Lett, 2011)

Legend:
[1] = Displacement of [3H]DTG from sigma 2 receptor in rat PC12 cells after 2 hrs by liquid scintillation counting; type: cell-based; conditions: pc-12
Method in brief: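 σ2 affinity by competition with [³H]DTG in a PC12 cell preparation, following a modified Kovacs and Larson protocol. Ki determinations were run by the NIMH PDSP. Values are mean ± SEM of triplicate assays.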

[2] = molecular target: T1, D(2) dopamine receptor (Homo sapiens, UniProt P14416); assay: Displacement of [3H]N-methylspiperone from D2 after 1.5 hrs by liquid scintillation counting
T1 sequence (P14416 whole entry): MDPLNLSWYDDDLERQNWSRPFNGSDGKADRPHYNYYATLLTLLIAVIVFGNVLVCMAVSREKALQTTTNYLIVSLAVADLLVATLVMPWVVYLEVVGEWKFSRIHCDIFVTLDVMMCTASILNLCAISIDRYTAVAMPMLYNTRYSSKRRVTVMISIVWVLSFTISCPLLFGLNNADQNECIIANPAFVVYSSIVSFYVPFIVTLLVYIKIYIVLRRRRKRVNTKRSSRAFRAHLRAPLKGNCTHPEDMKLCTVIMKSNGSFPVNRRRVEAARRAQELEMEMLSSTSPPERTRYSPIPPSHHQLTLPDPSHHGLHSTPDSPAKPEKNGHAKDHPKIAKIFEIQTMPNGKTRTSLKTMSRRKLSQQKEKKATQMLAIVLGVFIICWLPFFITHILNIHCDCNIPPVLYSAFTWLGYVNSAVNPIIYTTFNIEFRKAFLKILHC

[3] = Displacement of [3H]MK801 from PCP binding site of NMDA receptor at 10 uM after 1.5 hrs by liquid scintillation counting
[4] = molecular target: 5-hydroxytryptamine receptor 2B (Homo sapiens, UniProt P41595); assay: Displacement of [3H]LSD from 5-HT2B after 1.5 hrs by liquid scintillation counting
Sequence of 5-hydroxytryptamine receptor 2B (P41595 whole entry): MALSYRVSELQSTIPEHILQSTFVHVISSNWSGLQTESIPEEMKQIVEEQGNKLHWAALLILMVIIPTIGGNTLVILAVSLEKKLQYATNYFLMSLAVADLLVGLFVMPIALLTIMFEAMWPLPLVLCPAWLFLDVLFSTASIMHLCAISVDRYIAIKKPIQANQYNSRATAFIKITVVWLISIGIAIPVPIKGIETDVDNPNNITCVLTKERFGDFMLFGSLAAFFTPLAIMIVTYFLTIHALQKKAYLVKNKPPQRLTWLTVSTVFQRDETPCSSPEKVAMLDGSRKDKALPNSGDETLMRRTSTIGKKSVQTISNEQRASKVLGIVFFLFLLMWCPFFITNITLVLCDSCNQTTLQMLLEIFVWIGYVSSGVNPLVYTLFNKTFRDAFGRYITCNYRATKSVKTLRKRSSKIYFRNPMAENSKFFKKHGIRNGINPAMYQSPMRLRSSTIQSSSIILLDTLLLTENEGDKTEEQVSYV

[5] = molecular target: T1, D(2) dopamine receptor; assay: Displacement of [3H]N-methylspiperone from D2 at 10 uM after 1.5 hrs by liquid scintillation counting
[6] = molecular target: Sigma non-opioid intracellular receptor 1 (Rattus norvegicus, UniProt Q9R0C9); assay: Displacement of [3H](+)-pentazocine from sigma 1 receptor in rat brain homogenate after 2.5 hrs by liquid scintillation counting; type: tissue-based
Sequence of Sigma non-opioid intracellular receptor 1 (Q9R0C9 whole entry): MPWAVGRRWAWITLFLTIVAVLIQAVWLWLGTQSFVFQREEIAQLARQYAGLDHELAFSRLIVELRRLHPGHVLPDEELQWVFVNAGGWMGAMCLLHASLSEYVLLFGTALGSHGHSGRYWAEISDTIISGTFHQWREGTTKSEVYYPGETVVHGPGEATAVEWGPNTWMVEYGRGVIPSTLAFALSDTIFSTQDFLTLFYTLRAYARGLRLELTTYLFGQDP
Method in brief: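 σ1 affinity by competition with [³H](+)-pentazocine in rat brain homogenate, following a modification of the Kovacs and Larson protocol. Ki determinations were run by the NIMH Psychoactive Drug Screening Program. Values are mean ± SEM from triplicate assays.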

[7] = test system: PC-12; assay: Selectivity ratio of Ki for sigma 2 receptor in rat PC12 cells to Ki for sigma 1 receptor in rat brain homogenates; type: cell-based
Method in brief: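 Competition binding, done by the NIMH Psychoactive Drug Screening Program. σ1 Ki came from displacement of [³H](+)-pentazocine in rat brain homogenate, and σ2 Ki from displacement of [³H]DTG in a PC12 cell preparation. Ki values were mean with SEM from triplicate assays. The ratio is σ2 Ki divided by σ1 Ki.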

Compound `COc1ccc(CCCN2CCN(Cc3cc4ccccc4o3)CC2)cc1` has a Ki [1] of 138 nM, a Ki [2] greater than 10000 nM and an inhibition [3] of less than 50%. For the same compound, the Ki [4] was 155 nM, the inhibition [5] was less than 50% and the Ki [6] was 3.1 nM. The Ratio Ki [7] was 45.

`COc1cccc(CCCN2CCN(Cc3cc4ccccc4o3)CC2)c1` gave a Ki [1] of 40 nM, a Ki [2] of 556 nM and an inhibition [3] of less than 50%. It also gave a Ki [4] of 243 nM, a Ki [6] of 5.7 nM and a Ratio Ki [7] of 7.

`COc1ccc(CCN2CCN(Cc3cc4ccccc4o3)CC2)cc1` showed a Ki [1] of 101 nM, an inhibition [3] of less than 50% and a Ki [4] of 463 nM. For the same compound, the inhibition [5] was less than 50%, the Ki [6] was 9.4 nM and the Ratio Ki [7] was 11.

Compound `COc1ccccc1CCCN1CCN(Cc2cc3ccccc3o2)CC1` has a Ki [1] of 53 nM, a Ki [2] of 5870 nM and an inhibition [3] of less than 50%. It also gave a Ki [4] of 628 nM, a Ki [6] of 8.3 nM and a Ratio Ki [7] of 6.

For `COc1ccccc1CCCCN1CCN(Cc2cc3ccccc3o2)CC1`, the Ki [1] was 130 nM, the Ki [2] was 432 nM and the inhibition [3] was less than 50%. The Ki [4] was 332 nM, the Ki [6] was 16 nM and the Ratio Ki [7] was 8.

`COc1cccc(CCN2CCN(Cc3cc4ccccc4o3)CC2)c1` gave a Ki [1] of 14 nM, an inhibition [3] of less than 50% and a Ki [4] of 290 nM. It also gave an inhibition [5] of less than 50%, a Ki [6] of 13 nM and a Ratio Ki [7] of 1.

`c1ccc(CCN2CCN(Cc3cc4ccccc4o3)CC2)cc1` gave a Ki [1] of 131 nM, an inhibition [3] of less than 50% and a Ki [4] of 310 nM. The inhibition [5] was less than 50%, the Ki [6] was 7.3 nM and the Ratio Ki [7] was 18.

Work on `COc1ccccc1CCN1CCN(Cc2cc3ccccc3o2)CC1` yielded a Ki [1] of 81 nM, a Ki [2] of 1650 nM and an inhibition [3] of less than 50%. The Ki [4] was 120 nM, the Ki [6] was 17 nM and the Ratio Ki [7] was 5.

For `c1ccc(CCCN2CCN(Cc3cc4ccccc4o3)CC2)cc1`, the Ki [1] was 18 nM, the Ki [2] was 1020 nM and the inhibition [3] was less than 50%. The Ki [4] was 147 nM, the Ki [6] was 5.7 nM and the Ratio Ki [7] was 3.

`COc1cccc(CCCCN2CCN(Cc3cc4ccccc4o3)CC2)c1` showed a Ki [1] of 211 nM, a Ki [2] of 484 nM and an inhibition [3] of less than 50%. For the same compound, the Ki [4] was 343 nM, the Ki [6] was 7.6 nM and the Ratio Ki [7] was 28.

With `COc1ccc(CCCCN2CCN(Cc3cc4ccccc4o3)CC2)cc1` the Ki [1] was 87 nM, the Ki [2] was 5790 nM and the inhibition [3] was less than 50%. The Ki [4] was 352 nM, the Ki [6] was 13 nM and the Ratio Ki [7] was 7.

Work on `c1ccc(CCCCN2CCN(Cc3cc4ccccc4o3)CC2)cc1` yielded a Ki [1] of 18 nM, a Ki [2] of 89 nM and an inhibition [3] of less than 50%. It also gave a Ki [4] of 275 nM, a Ki [6] of 4.2 nM and a Ratio Ki [7] of 4.
